According to ChEMBL document CHEMBL1123985, “Oral absorption of cephalosporin antibiotics. 1. Synthesis, biological properties, and oral bioavailability of 7-(arylacetamido)-3-chloro cephalosporins in animals” (J Med Chem, 1988):
Converted amounts (≈) assume the structure as drawn.

Columns and labels:
[1] = Minimum inhibitory concentration against N9 strain of Shigella sonnei; assay type: functional
[2] = Oral bioavailability in mouse; assay type: ADME, organism-based; conditions: in vivo
In short: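 Male Cox mice given water and liquid diet overnight; 20 mg/kg in saline (2 mg/mL) sc or orally; urine from collection cages plus bladder contents over 2 h; activity by agar well assay with Bacillus subtilis ATCC 6633. Bioavailability from percent dose excreted in urine after oral vs parenteral dosing.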

[3] = tested on: Klebsiella pneumoniae; test: Minimum inhibitory concentration against X68 strain of Klebsiella pneumoniae; assay type: functional
[4] = tested on: Staphylococcus aureus; test: Minimum inhibitory concentration against S13E strain of Staphylococcus aureus; assay type: functional
[5] = tested on: Streptococcus pneumoniae; test: Minimum inhibitory concentration against park strain of Streptococcus pneumoniae
[6] = Minimum inhibitory concentration against res 76 strain of Haemophilus influenzae; assay type: functional
[7] = tested on: Staphylococcus aureus; test: Minimum inhibitory concentration against X1.1 strain of Staphylococcus aureus; assay type: functional
[8] = tested on: Staphylococcus epidermidis; test: Minimum inhibitory concentration against Epil strain of Staphylococcus epidermidis; assay type: functional
[9] = tested on: Staphylococcus aureus; test: Minimum inhibitory concentration against V41 strain of Staphylococcus aureus; assay type: functional
[10] = tested on: Staphylococcus epidermidis; test: Minimum inhibitory concentration against 222 strain of Staphylococcus epidermidis; assay type: functional
[11] = tested on: Staphylococcus aureus; test: Minimum inhibitory concentration against 3055 strain of Staphylococcus aureus
[12] = tested on: Streptococcus pyogenes; test: Minimum inhibitory concentration against C203 strain of Streptococcus pyogenes
[13] = tested on: Streptococcus pneumoniae; test: Minimum inhibitory concentration against Park strain of Streptococcus pneumoniae
[14] = Minimum inhibitory concentration against sens CL strain of Haemophilus influenzae; assay type: functional
[15] = tested on: Escherichia coli; test: Minimum inhibitory concentration against EC14 strain Escherichia coli; assay type: functional
[16] = tested on: Streptococcus pyogenes; test: Minimum inhibitory concentration against Streptococcus pyogenes C203; assay type: functional
[17] = tested on: Klebsiella aerogenes; test: Minimum inhibitory concentration against EB17 strain of Enterobacter aerogenes; assay type: functional
[18] = tested on: Salmonella; test: Minimum inhibitory concentration against X514 strain of Salmonella; assay type: functional
[19] = tested on: Streptococcus pyogenes; test: Minimum inhibitory concentration against C203 strain of Streptococcus pyogenes; remark: listed apart in the source

| Compound | MIC [1] | bioavailability [2] | MIC [3] | MIC [4] | MIC [5] | MIC [6] | MIC [7] | MIC [8] | MIC [9] | MIC [10] | MIC [11] | MIC [12] | MIC [13] | MIC [14] | MIC [15] | MIC [16] | MIC [17] | MIC [18] | MIC [19] |
| --- | --- | --- | --- | --- | --- | --- | --- | --- | --- | --- | --- | --- | --- | --- | --- | --- | --- | --- | --- |
| C=CC1=C(C(=O)O)N2C(=O)[C@@H](NC(=O)COc3ccccc3)[C@H]2SC1 | > 128 µg/mL | 36% | > 128 µg/mL | 16 µg/mL (≈ 44.4 µM) | 0.25 µg/mL (≈ 0.694 µM) | 1 µg/mL (≈ 2.77 µM) | 0.25 µg/mL (≈ 0.694 µM) | 8 µg/mL (≈ 22.2 µM) | 16 µg/mL (≈ 44.4 µM) | 0.5 µg/mL (≈ 1.39 µM) | 0.25 µg/mL (≈ 0.694 µM) | 0.125 µg/mL (≈ 0.347 µM) | 0.125 µg/mL (≈ 0.347 µM) | 4 µg/mL (≈ 11.1 µM) | > 128 µg/mL | 0.125 µg/mL (≈ 0.347 µM) | > 128 µg/mL | > 128 µg/mL |  |
| COCC1=C(C(=O)O)N2C(=O)[C@@H](NC(=O)COc3ccccc3)[C@H]2SC1 | > 128 µg/mL | 19% | > 128 µg/mL | 32 µg/mL (≈ 84.6 µM) |  | 2 µg/mL (≈ 5.29 µM) | 0.25 µg/mL (≈ 0.661 µM) | 0.5 µg/mL (≈ 1.32 µM) | 0.5 µg/mL (≈ 1.32 µM) | 0.25 µg/mL (≈ 0.661 µM) |  |  | 0.125 µg/mL (≈ 0.33 µM) | 2 µg/mL (≈ 5.29 µM) | > 128 µg/mL | 0.06 µg/mL (≈ 0.159 µM) | > 128 µg/mL | > 128 µg/mL |  |
| O=C(COc1ccccc1)N[C@@H]1C(=O)N2C(C(=O)O)=CCS[C@H]12 | > 128 µg/mL | 22% | > 128 µg/mL | 16 µg/mL (≈ 47.9 µM) | 0.25 µg/mL (≈ 0.748 µM) | 8 µg/mL (≈ 23.9 µM) | 0.5 µg/mL (≈ 1.5 µM) | 2 µg/mL (≈ 5.98 µM) | 16 µg/mL (≈ 47.9 µM) | 0.5 µg/mL (≈ 1.5 µM) | 0.5 µg/mL (≈ 1.5 µM) | 0.25 µg/mL (≈ 0.748 µM) | 1 µg/mL (≈ 2.99 µM) | 32 µg/mL (≈ 95.7 µM) | 32 µg/mL (≈ 95.7 µM) | 0.5 µg/mL (≈ 1.5 µM) | > 128 µg/mL | > 128 µg/mL |  |
| C=CC1=C(C(=O)O)N2C(=O)[C@@H](NC(=O)Cc3csc(N)n3)[C@H]2SC1 |  | 25% | 2 µg/mL (≈ 5.46 µM) | 16 µg/mL (≈ 43.7 µM) |  | 2 µg/mL (≈ 5.46 µM) | 1 µg/mL (≈ 2.73 µM) | 8 µg/mL (≈ 21.8 µM) | 8 µg/mL (≈ 21.8 µM) | 1 µg/mL (≈ 2.73 µM) |  |  | 0.5 µg/mL (≈ 1.36 µM) | 4 µg/mL (≈ 10.9 µM) | 4 µg/mL (≈ 10.9 µM) | 0.125 µg/mL (≈ 0.341 µM) | 128 µg/mL (≈ 349 µM) | 2 µg/mL (≈ 5.46 µM) |  |
| Cc1nc(CC(=O)N[C@@H]2C(=O)N3C(C(=O)O)=C(Cl)CS[C@H]23)cs1 | 64 µg/mL (≈ 171 µM) | 66% |  |  |  |  |  |  |  |  |  |  | 1 µg/mL (≈ 2.67 µM) |  |  |  | > 128 µg/mL | 4 µg/mL (≈ 10.7 µM) |  |
| O=C(COc1ccc(O)cc1)N[C@@H]1C(=O)N2C(C(=O)O)=C(Cl)CS[C@H]12 | 64 µg/mL (≈ 166 µM) | 21% | > 128 µg/mL | 128 µg/mL (≈ 333 µM) |  | 1 µg/mL (≈ 2.6 µM) | 0.5 µg/mL (≈ 1.3 µM) | 16 µg/mL (≈ 41.6 µM) | 128 µg/mL (≈ 333 µM) | 1 µg/mL (≈ 2.6 µM) |  |  | 0.125 µg/mL (≈ 0.325 µM) | 2 µg/mL (≈ 5.2 µM) | 64 µg/mL (≈ 166 µM) | 0.06 µg/mL (≈ 0.156 µM) | > 128 µg/mL | 64 µg/mL (≈ 166 µM) |  |
| O=C(Cc1ccccc1)N[C@@H]1C(=O)N2C(C(=O)O)=CCS[C@H]12 | 64 µg/mL (≈ 201 µM) | 12% | 4 µg/mL (≈ 12.6 µM) | 32 µg/mL (≈ 101 µM) | 1 µg/mL (≈ 3.14 µM) | 1 µg/mL (≈ 3.14 µM) | 1 µg/mL (≈ 3.14 µM) | 4 µg/mL (≈ 12.6 µM) | 16 µg/mL (≈ 50.3 µM) | 1 µg/mL (≈ 3.14 µM) | 1 µg/mL (≈ 3.14 µM) | 0.25 µg/mL (≈ 0.785 µM) | 1 µg/mL (≈ 3.14 µM) | 4 µg/mL (≈ 12.6 µM) | 8 µg/mL (≈ 25.1 µM) | 0.25 µg/mL (≈ 0.785 µM) | 64 µg/mL (≈ 201 µM) | 8 µg/mL (≈ 25.1 µM) |  |
| CC1=C(C(=O)O)N2C(=O)[C@@H](NC(=O)[C@H](N)c3ccccc3)[C@H]2SC1 [CEPHALEXIN ANHYDROUS] |  |  |  |  | 4 µg/mL (≈ 11.5 µM) |  |  |  |  |  | 1 µg/mL (≈ 2.88 µM) |  |  |  |  |  |  |  | 0.5 µg/mL (≈ 1.44 µM) |
